# Screening results (PubChem)
# TRPC4 agonist: activators of mouse TRPC4 channel. Q9QUQ5. HEK293 TRPC4beta/mu-opioid, Fluo4 calcium fluorescence; stronger effect = higher value. B-score at 10 µM. 310,000 tested, 0.49% active. AID 2237;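 active = B-score above 5 SD of library B-scores, and initial fluorescence ratio not above library mean plus 5 SD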;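 also: positive B-score marks a calcium rise read as TRPC4 activation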
#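 Assay system – TRPC4beta and mu-opioid receptor HEK293 stable cells · Measured by – Fluo4 fluorescence, kinetic · Schedule – dye loading 45 min room temperature, 110 s kinetic read · Read-out – B-scored integrated calcium fluorescence ratio · Controls – buffer and maximal DAMGO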
# TRPC6 activator: activators of mouse TRPC6 channel; 310,000 tested, 0.13% active; AID 2550; B-score at 10 µM; HEK293-TRPC6 membrane potential dye fluorescence; stronger effect = higher value;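 active = B-score of the integrated fluorescence ratio above library mean plus 3 SD, and starting fluorescence ratio within library mean plus 5 SD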;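 also: higher score means more depolarization so channel activation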
# Target sequence (Q61143 whole entry, looked up): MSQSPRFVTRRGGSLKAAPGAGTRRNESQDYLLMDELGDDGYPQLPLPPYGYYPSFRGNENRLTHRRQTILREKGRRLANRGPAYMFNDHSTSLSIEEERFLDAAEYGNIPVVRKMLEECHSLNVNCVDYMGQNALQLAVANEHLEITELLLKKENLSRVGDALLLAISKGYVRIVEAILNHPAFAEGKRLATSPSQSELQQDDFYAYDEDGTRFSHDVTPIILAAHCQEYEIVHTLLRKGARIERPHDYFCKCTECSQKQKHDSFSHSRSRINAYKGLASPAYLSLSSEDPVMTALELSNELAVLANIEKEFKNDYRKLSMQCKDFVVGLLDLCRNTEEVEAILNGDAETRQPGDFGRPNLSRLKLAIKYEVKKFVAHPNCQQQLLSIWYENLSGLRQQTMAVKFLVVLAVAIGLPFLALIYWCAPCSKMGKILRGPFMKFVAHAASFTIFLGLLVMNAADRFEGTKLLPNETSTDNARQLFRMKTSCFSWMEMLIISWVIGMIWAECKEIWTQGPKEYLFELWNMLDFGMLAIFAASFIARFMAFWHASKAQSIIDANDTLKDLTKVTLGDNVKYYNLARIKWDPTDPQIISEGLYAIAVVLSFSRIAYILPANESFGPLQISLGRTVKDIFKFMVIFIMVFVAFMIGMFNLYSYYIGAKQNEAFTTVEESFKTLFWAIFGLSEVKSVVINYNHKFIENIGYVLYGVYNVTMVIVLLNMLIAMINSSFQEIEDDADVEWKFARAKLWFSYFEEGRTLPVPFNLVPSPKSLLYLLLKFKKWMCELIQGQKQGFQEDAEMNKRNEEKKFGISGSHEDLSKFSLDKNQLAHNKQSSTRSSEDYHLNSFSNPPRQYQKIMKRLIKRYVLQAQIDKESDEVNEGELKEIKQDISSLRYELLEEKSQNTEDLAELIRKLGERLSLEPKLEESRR
# TRPC4 PAM: TRPC4 (mouse) allosteric potentiation | HEK293 TRPC4beta/mu-opioid, DAMGO EC20, Fluo-4 Ca2+ flux; stronger effect = higher value | B-score at 10 µM | 310,000 tested, 0.42% active;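 active = B-score of calcium response area above 5 SD of library B-scores, with initial fluorescence ratio within 5 SD of library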;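 also: B-score of integrated fluorescence ratio over time as area under calcium response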
# TRPC4 inh: inhibitors of mouse TRPC4 channel; HEK293 TRPC4beta/mu-opioid, DAMGO-evoked Fluo4 calcium flux; stronger effect = lower value; B-score at 10 µM; 300,000 tested, 0.39% active; AID 2247;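 active = B-score over 3 SD under the library average, no early fluorescence shift, positive overall ratio signal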
#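 Signal: kinetic Fluo4 fluorescence imaging of calcium influx. Material: stable TRPC4beta/mu-opioid receptor HEK293 cells. Probe or stimulus: DAMGO in two steps, submaximal then maximal.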
# TRPC6 inh: blocks the mouse TRPC6 cation channel. Q61143. AID 2553. B-score at 10 µM. 310,000 tested, 1.1% active. HEK293-TRPC6, membrane potential dye, ACh-evoked depolarization; stronger effect = lower value;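 active = B-score under library mean minus 3 SD, initial fluorescence not abnormally high, positive integrated signal ratio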;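 also: B-score derived from integrated fluorescence ratio over the kinetic read; more negative B-score means stronger inhibition of depolarization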
# TRPC4 sel inh 2: second check of whether TRPC6 inhibitors also affect mouse TRPC4 | shares compounds with TRPC6 inh | HEK293 TRPC4/MOR, membrane potential dye fluorescence; channel activated by saturating DAMGO dose | inhibition, % at 10 µM | 920 tested, 42% active | AID 2776;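 active = compounds whose fluorescence signal differed from control wells by over 3 SD, either direction, in both duplicate plates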
# TRPC4 spec: mouse TRPC4 off-target activity of TRPC6 inhibitors; 920 tested, 61% active; HEK293 TRPC4/mu-opioid, membrane potential fluorescence; activity change, negative = inhibition, % at 10 µM; AID 2777; shares compounds with TRPC6 inh;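 active = rise or fall in signal beyond 3 SD of buffer-only wells in both replicate plates, either sign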;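 also: integrated kinetic ratio of fluorescence range over baseline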
# HEK293 MPD ctr 2-1: second check of TRPC6 inhibitor effects in parental HEK293 cells. shares compounds with TRPC6 inh. parental HEK293 membrane potential dye fluorescence; maximal acetylcholine challenge after compound addition. signal change vs control, % at 10 µM. 920 tested, 31% active. AID 2779;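 active = membrane potential signal moving either way by over 3 SD of the maximum-effect control, in both duplicate plates, meaning non-specific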
# HEK293 MPD ctr-1: parental HEK293 nonspecific activity of TRPC6 inhibitors. shares compounds with TRPC6 inh. parental HEK293 membrane potential dye fluorescence. membrane potential signal change, % at 10 µM. 920 tested, 60% active. AID 2780;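 active = membrane potential signal shifting up or down by more than 3 SD of buffer-only wells, on both duplicate plates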
# HEK293 MPD ctr-2: counter-screen for TRPC6 modulators: effect in parental HEK293 cells | AID 488924 | shares compounds with TRPC6 inh | 2,400 tested, 51% active | membrane potential signal change, % at 10 µM | membrane potential dye fluorescence;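 active = membrane potential signal moves up or down beyond 5 SD from buffer-only wells, on both duplicate plates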
# HEK293 MPD ctr 2-2: second check of TRPC6 modulator effects in parental HEK293 cells; shares compounds with TRPC6 inh; membrane potential dye fluorescence; after compound, maximal acetylcholine stimulation; inhibition, % at 10 µM; 2,400 tested, 14% active;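 active = membrane potential signal drops by more than 5 SD from the mean control signal, in both duplicate plates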;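 also: plate controls were acetylcholine ECmax control wells for no effect and buffer only wells for full effect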
# TRPC4/MOR mod: mouse TRPC4 off-target activity of TRPC6 modulators. AID 488927. shares compounds with TRPC6 inh. percent change from control (negative = decrease, positive = increase), % at 10 µM. HEK293 TRPC4/mu-opioid, membrane potential fluorescence. 2,400 tested, 69% active;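 active = membrane potential signal moved up or down beyond 5 SD of buffer control wells, in both duplicate plates, actives on both sides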;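 also: plate controls were assay buffer wells for no effect and DAMGO maximal-effect wells for full effect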
# TRPC4 ctr inh 2: second selectivity test of TRPC6 modulators against mouse TRPC4. inhibition, % at 10 µM. 2,400 tested, 55% active. shares compounds with TRPC6 inh. HEK293 TRPC4/mu-opioid, membrane potential dye fluorescence; stimulated with maximal-effect DAMGO;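 active = drop in membrane potential signal beyond 5 SD of the control wells in both duplicate plates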;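 also: TRPC4 counter screen for TRPC6 hits run under conditions tuned for TRPC6 not TRPC4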
# TRPC6 block conf: mouse TRPC6 inhibitor confirmation; shares compounds with TRPC6 inh; HEK293-TRPC6, membrane potential dye, ACh-evoked depolarization; inhibition, % at 10 µM; 3,300 tested, 43% active;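 active = fluorescence ratio falls more than 5 SD below the full-stimulation control mean, in both duplicate runs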;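 also: integrated fluorescence ratio of peak minus minimum over baseline after agonist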
# TRPC6 act confirm: confirmation of mouse TRPC6 activators; shares compounds with TRPC6 inh; activation, % at 10 µM; 2,800 tested, 11% active; HEK293-TRPC6 membrane potential dye fluorescence, FDSS;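 active = ratio signal rise beyond 5 SD above unstimulated control wells' mean, seen in both duplicate runs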;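 also: plate controls were buffer EC0 wells for no effect and acetylcholine ECmax response for full effect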
# Starred values were filed as active, the others as inactive; i = inactive; nt = no result shown. Sampled rows, rich in hits. Any-hit rate of the full collection: about 2.3%.
SMILES,TRPC4 agonist,TRPC6 activator,TRPC4 PAM,TRPC4 inh,TRPC6 inh,HEK293 MPD ctr-2,HEK293 MPD ctr 2-2,TRPC4/MOR mod,TRPC4 ctr inh 2,TRPC6 block conf,TRPC6 act confirm,others
CN(C)c1cc(-c2ccccc2)nc(N)n1,i,i,i,i,-6.5*,-72%*,i,-14%*,51%*,i,i,
CCN(CC)CCN1c2ccccc2Sc2ccccc21,i,i,i,-6*,-6.2*,92%*,i,49%*,64%*,55%*,nt,
CCOc1ccc(-n2c(-c3ccccc3)c[n+]3c2CCC3)cc1,i,i,i,i,-6.3*,-58%*,62%*,-13%*,30%*,45%*,i,
CC1CCC(NC(=O)C2CCN(c3c4c(nc5ncnn35)CCC4)CC2)CC1 (stereo not drawn),i,i,i,i,i,nt,nt,nt,nt,nt,nt,
CN(CCCC(=O)O)S(=O)(=O)c1ccc2c(c1)C(=O)c1cc(S(=O)(=O)N(C)CCCC(=O)O)ccc1-2,i,i,i,i,i,nt,nt,nt,nt,nt,nt,
Cc1cc(N2CCCCC2)nc2ccc(NC(=O)CCC(=O)NCCC(C)C)cc12,i,i,i,i,-8*,nt,nt,nt,nt,i,i,TRPC4 sel inh 2=i;TRPC4 spec=-16%*;HEK293 MPD ctr 2-1=224%*;HEK293 MPD ctr-1=-228%*
Cc1cc(OCC(=O)NCCCn2ccnc2)c2c(C)c(C)c(=O)oc2c1,i,i,i,i,-6.1*,-276%*,i,-48%*,36%*,i,i,
O=C(NCCCN1CCOCC1)c1cc2c([nH]c3ccccc32)c(-c2cccc(Br)c2)n1,i,i,i,i,-8.8*,nt,nt,nt,nt,54%*,i,TRPC4 sel inh 2=i;TRPC4 spec=i;HEK293 MPD ctr 2-1=i;HEK293 MPD ctr-1=i
CCOc1ccc(OCc2ccc(C(=O)NC(C)C)o2)cc1,i,i,i,i,i,nt,nt,nt,nt,nt,nt,
CC(C)C(=O)Nc1c2c(nn1-c1ccc([N+](=O)[O-])cc1)CS(=O)(=O)C2,i,i,i,i,i,nt,nt,nt,nt,nt,nt,
CCCCCC(=O)Nc1cc(N(C)C)nc2ccccc12,i,i,i,i,-5.4*,i,i,-10%*,48%*,i,i,
COc1ccc(C(C(=O)NC2CCCC2)N(C(=O)c2csnn2)C2CC2)cc1 (stereo not drawn),i,i,i,i,i,nt,nt,nt,nt,nt,nt,
CN1CCc2c(sc3c2C(=O)NC(/C=C\c2ccccc2)N3)C1 (stereo not drawn),i,i,i,i,-5.7*,i,i,-14%*,63%*,58%*,i,
COc1ccc(OC)c(/C=N/NC(=O)Cn2ccnc2C)c1,i,14*,i,i,-10*,i,i,i,i,80%*,186%*,
O=C(Cc1ccc2c(c1)OCCO2)N1CCN(c2ccccc2)CC1,i,i,i,i,i,nt,nt,nt,nt,nt,nt,
O=C(COc1ccc(Br)cc1CNC1CCCCC1)NCCc1ccccc1,i,i,i,i,-5.1*,212%*,i,41%*,62%*,i,nt,
CN1CCc2c(n(CC(O)CNCc3ccccc3)c3ccccc23)C1=O (stereo not drawn),i,i,i,i,i,nt,nt,nt,nt,nt,nt,
CCN(Cc1ccccc1)C(=O)CSc1nc(C)cc(=O)[nH]1,i,i,i,i,i,nt,nt,nt,nt,nt,nt,
O=C(Nc1ncc([N+](=O)[O-])s1)c1cccc([N+](=O)[O-])c1,i,i,i,i,i,nt,nt,nt,nt,nt,nt,
Cc1cc(NCCN2CCOCC2)c2ccc3ccccc3c2n1,i,i,i,i,-6.5*,-94%*,65%*,-26%*,70%*,57%*,i,
CSc1nnc(C)c(=O)n1COC(=O)/C=C/c1ccc2c(c1)OCO2,i,i,i,i,i,nt,nt,nt,nt,nt,nt,
O=C1/C(=C\c2ccc(O)c(O)c2)C(c2ccccc2)=NN1c1ccccc1,i,i,i,i,i,nt,nt,nt,nt,nt,nt,
CC(C)(C)NC(=S)N/N=C\c1ccc(-c2ccc([N+](=O)[O-])cc2)o1,i,18*,16*,i,i,i,i,51%*,i,i,i,
CCCOc1cccc(C(=O)NCCNC(=O)c2ccco2)c1,i,i,i,-6*,i,nt,nt,nt,nt,nt,nt,
Cc1ccccc1C(=O)Nc1nnc(-c2cccnc2)o1,i,i,i,i,i,nt,nt,nt,nt,nt,nt,
Cc1nn(C(=O)N2CCOCC2)c(C)c1C,i,i,i,i,-5.5*,i,i,i,i,i,i,
O=C(c1ccc(NS(=O)(=O)c2cccs2)cc1)N1CCOCC1,i,i,i,i,i,nt,nt,nt,nt,nt,nt,
O=C(Cc1ccccc1)NNc1c2ccccc2nc2ccccc12,i,i,i,i,i,nt,nt,nt,nt,nt,nt,
O=C(CSc1nnc(C2CC2)n1Cc1ccccc1)c1cc2ccccc2o1,i,i,i,i,-5.2*,169%*,i,24%*,i,i,nt,
